Data published in ChEMBL document CHEMBL2311435, “Development of 18F-labeled picolinamide probes for PET imaging of malignant melanoma” (J Med Chem, 2013).

What was measured:
Intestine [1] = experiment: Biodistribution in intestine of C57BL/6 mouse xenografted with mouse B16F10 cells at 3.7 MBq, iv after 1 hr by gamma-scintillation counting analysis; assay type: ADME, organism-based, B16-F10; details: in vivo
How it was run: (§1)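 1.0 × 10^6 B16F10 cells in PBS injected subcutaneously into the right shoulder of C57BL/6 mice, grown to 0.5 cm (~10 day). Tail-vein injection of about 3.7 MBq (100 μCi) 18F probe in PBS (0.1 M, pH 7.4). Killed at 1.0 or 2.0 h p.i. (n = 4 per group). Tissues excised, weighed and gamma-counted; uptake expressed as %ID/g, mean ± SD.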

Brain = experiment: Biodistribution in brain of C57BL/6 mouse xenografted with mouse B16F10 cells at 3.7 MBq, iv after 1 hr by gamma-scintillation counting analysis; assay type: ADME, organism-based, B16-F10; details: in vivo; how it was run: as §1
Stomach [2] = experiment: Biodistribution in stomach of C57BL/6 mouse xenografted with mouse B16F10 cells at 3.7 MBq, iv after 1 hr by gamma-scintillation counting analysis; assay type: ADME, organism-based, B16-F10; details: in vivo; how it was run: as §1
Spleen = experiment: Biodistribution in spleen of C57BL/6 mouse xenografted with mouse B16F10 cells at 3.7 MBq, iv after 1 hr by gamma-scintillation counting analysis; assay type: ADME, organism-based, B16-F10; details: in vivo; how it was run: as §1
Pancreas [3] = experiment: Biodistribution in pancreas of C57BL/6 mouse xenografted with mouse B16F10 cells at 3.7 MBq, iv after 1 hr by gamma-scintillation counting analysis; assay type: ADME, organism-based, B16-F10; details: in vivo; how it was run: as §1
Liver = experiment: Biodistribution in liver of C57BL/6 mouse xenografted with mouse B16F10 cells at 3.7 MBq, iv after 1 hr by gamma-scintillation counting analysis; assay type: ADME, organism-based, B16-F10; details: in vivo; how it was run: as §1
Heart [4] = experiment: Biodistribution in heart of C57BL/6 mouse xenografted with mouse B16F10 cells at 3.7 MBq, iv after 1 hr by gamma-scintillation counting analysis; assay type: ADME, organism-based, B16-F10; details: in vivo; how it was run: as §1
[5] = Drug uptake in tumor of C57BL/6 mouse xenografted with mouse B16F10 cells at 3.7 MBq, iv after 5 mins by PET imaging analysis; assay type: ADME, organism-based, Neoplasm, B16-F10; details: in vivo
How it was run: (§2)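 Dynamic small-animal PET in B16F10 tumor-bearing mice (n = 4) after tail-vein injection of ~3.7 MBq (100 μCi). Scanning began ~2.0 min post-injection and ran 35 min (6×20 s, 8×60 s, 10×150 s; 24 frames). ROI counts converted to %ID/g assuming 1 g/ml tissue density. No attenuation correction.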

Mus musculus = experiment: Biodistribution in tumor of C57BL/6 mouse xenografted with mouse B16F10 cells at 3.7 MBq, iv after 1 hr by gamma-scintillation counting analysis; assay type: ADME, organism-based, Neoplasm, B16-F10; details: in vivo; how it was run: as §1
[6] = Drug uptake in tumor of C57BL/6 mouse xenografted with mouse B16F10 cells at 3.7 MBq, iv after 2 hrs by PET imaging analysis; assay type: ADME, organism-based, Neoplasm, B16-F10; details: in vivo
How it was run: (§3)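 Static small-animal PET at 0.5, 1 and 2 h after tail-vein injection of ~3.7 MBq (100 μCi) into B16F10-bearing C57BL/6 mice (n = 4 per probe). Isoflurane anesthesia, 5% induction and 2% maintenance in O2. Decay-corrected images. ROI-derived %ID/g assumes 1 g/ml density, without attenuation correction. Mean ± SD.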

[7] = Drug uptake in tumor of C57BL/6 mouse xenografted with mouse B16F10 cells at 3.7 MBq, iv after 1 hr by PET imaging analysis; assay type: ADME, organism-based, Neoplasm, B16-F10; details: in vivo; how it was run: as §3
Kidney [8] = experiment: Drug uptake in kidney of C57BL/6 mouse xenografted with mouse B16F10 cells at 3.7 MBq, iv after 35 mins by PET imaging analysis; assay type: ADME, organism-based, B16-F10; details: in vivo; how it was run: as §2
[9] = Drug uptake in tumor of C57BL/6 mouse xenografted with mouse B16F10 cells at 3.7 MBq, iv after 35 mins by PET imaging analysis; assay type: ADME, organism-based, Neoplasm, B16-F10; details: in vivo; how it was run: as §2
Nucleic Acid [10] = experiment: Ratio of drug uptake in tumor to muscle of C57BL/6 mouse xenografted with mouse B16F10 cells at 3.7 MBq, iv after 2 hrs by gamma-scintillation counting analysis; assay type: ADME, organism-based, B16-F10; details: in vivo
How it was run: (§4)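 Same subcutaneous B16F10 model and tail-vein dose of about 3.7 MBq (100 μCi), n = 4 per group. Dissection at 1 or 2 h p.i. Gamma-counter %ID/g of tumor divided by that of blood, lung, liver or muscle, given as mean ± SD.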

Nucleic Acid [11] = experiment: Ratio of drug uptake in tumor to liver of C57BL/6 mouse xenografted with mouse B16F10 cells at 3.7 MBq, iv after 2 hrs by gamma-scintillation counting analysis; assay type: ADME, organism-based, B16-F10; details: in vivo; how it was run: as §4
Nucleic Acid [12] = experiment: Ratio of drug uptake in tumor to lungs of C57BL/6 mouse xenografted with mouse B16F10 cells at 3.7 MBq, iv after 2 hrs by gamma-scintillation counting analysis; assay type: ADME, organism-based, B16-F10; details: in vivo; how it was run: as §4
Nucleic Acid [13] = experiment: Ratio of drug uptake in tumor to muscle of C57BL/6 mouse xenografted with mouse B16F10 cells at 3.7 MBq, iv after 1 hr by gamma-scintillation counting analysis; assay type: ADME, organism-based, B16-F10; details: in vivo; how it was run: as §4
Nucleic Acid [14] = experiment: Ratio of drug uptake in tumor to lungs of C57BL/6 mouse xenografted with mouse B16F10 cells at 3.7 MBq, iv after 1 hr by gamma-scintillation counting analysis; assay type: ADME, organism-based, B16-F10; details: in vivo; how it was run: as §4
Nucleic Acid [15] = experiment: Ratio of drug uptake in tumor to blood of C57BL/6 mouse xenografted with mouse B16F10 cells at 3.7 MBq, iv after 1 hr by gamma-scintillation counting analysis; assay type: ADME, organism-based, B16-F10; details: tumour; how it was run: as §4
Muscle tissue [16] = experiment: Biodistribution in muscle of C57BL/6 mouse xenografted with mouse B16F10 cells at 3.7 MBq, iv after 2 hrs by gamma-scintillation counting analysis; assay type: ADME, organism-based, B16-F10; details: in vivo; how it was run: as §1
Zone of skin [17] = experiment: Biodistribution in skin of C57BL/6 mouse xenografted with mouse B16F10 cells at 3.7 MBq, iv after 2 hrs by gamma-scintillation counting analysis; assay type: ADME, organism-based, B16-F10; details: in vivo; how it was run: as §1
Kidney [18] = experiment: Biodistribution in kidney of C57BL/6 mouse xenografted with mouse B16F10 cells at 3.7 MBq, iv after 2 hrs by gamma-scintillation counting analysis; assay type: ADME, organism-based, B16-F10; details: in vivo; how it was run: as §1
Intestine [19] = experiment: Biodistribution in intestine of C57BL/6 mouse xenografted with mouse B16F10 cells at 3.7 MBq, iv after 2 hrs by gamma-scintillation counting analysis; assay type: ADME, organism-based, B16-F10; details: in vivo; how it was run: as §1
Stomach [20] = experiment: Biodistribution in stomach of C57BL/6 mouse xenografted with mouse B16F10 cells at 3.7 MBq, iv after 2 hrs by gamma-scintillation counting analysis; assay type: ADME, organism-based, B16-F10; details: in vivo; how it was run: as §1
Pancreas [21] = experiment: Biodistribution in pancreas of C57BL/6 mouse xenografted with mouse B16F10 cells at 3.7 MBq, iv after 2 hrs by gamma-scintillation counting analysis; assay type: ADME, organism-based, B16-F10; details: in vivo; how it was run: as §1
Heart [22] = experiment: Biodistribution in heart of C57BL/6 mouse xenografted with mouse B16F10 cells at 3.7 MBq, iv after 2 hrs by gamma-scintillation counting analysis; assay type: ADME, organism-based, B16-F10; details: in vivo; how it was run: as §1
Blood = experiment: Biodistribution in blood of C57BL/6 mouse xenografted with mouse B16F10 cells at 3.7 MBq, iv after 2 hrs by gamma-scintillation counting analysis; assay type: ADME, organism-based, B16-F10; details: in vivo; how it was run: as §1
Bone = experiment: Biodistribution in bone of C57BL/6 mouse xenografted with mouse B16F10 cells at 3.7 MBq, iv after 1 hr by gamma-scintillation counting analysis; assay type: ADME, organism-based, Bone element, B16-F10; details: in vivo; how it was run: as §1
Muscle tissue [23] = experiment: Biodistribution in muscle of C57BL/6 mouse xenografted with mouse B16F10 cells at 3.7 MBq, iv after 1 hr by gamma-scintillation counting analysis; assay type: ADME, organism-based, B16-F10; details: in vivo; how it was run: as §1
Zone of skin [24] = experiment: Biodistribution in skin of C57BL/6 mouse xenografted with mouse B16F10 cells at 3.7 MBq, iv after 1 hr by gamma-scintillation counting analysis; assay type: ADME, organism-based, B16-F10; details: in vivo; how it was run: as §1

## CCN(CC)CCNC(=O)c1ccc([18F])cn1
Intestine [1]
  Drug uptake: 2.01 % ID/g
Brain
  Drug uptake: 1.28 % ID/g
Stomach [2]
  Drug uptake: 4.26 % ID/g
Spleen
  Drug uptake: 1.78 % ID/g
Pancreas [3]
  Drug uptake: 1.61 % ID/g
Liver
  Drug uptake: 4.71 % ID/g
Heart [4]
  Drug uptake: 1.17 % ID/g
[5]
  Drug uptake: 5.28 % ID/g
Mus musculus
  Drug uptake: 15.2 % ID/g
[6]
  Drug uptake: 16.87 % ID/g
[7]
  Drug uptake: 16.61 % ID/g
Kidney [8]
  Drug uptake: 9.44 % ID/g
[9]
  Drug uptake: 10.52 % ID/g
Nucleic Acid [10]
  Ratio: 36.79
Nucleic Acid [11]
  Ratio: 5.14
Nucleic Acid [12]
  Ratio: 24.92
Nucleic Acid [13]
  Ratio: 13.84
Nucleic Acid [14]
  Ratio: 9.94
Nucleic Acid [15]
  Ratio: 41.44
Muscle tissue [16]
  Drug uptake: 0.41 % ID/g
Zone of skin [17]
  Drug uptake: 0.68 % ID/g
Kidney [18]
  Drug uptake: 1.03 % ID/g
Intestine [19]
  Drug uptake: 0.88 % ID/g
Stomach [20]
  Drug uptake: 1.47 % ID/g
Pancreas [21]
  Drug uptake: 0.61 % ID/g
Heart [22]
  Drug uptake: 0.59 % ID/g
Blood
  Drug uptake: 0.19 % ID/g
Bone
  Drug uptake: 2.4 % ID/g
Muscle tissue [23]
  Drug uptake: 1.16 % ID/g
Zone of skin [24]
  Drug uptake: 1.3 % ID/g
